Laboratory results taken from ChEMBL document CHEMBL4765436, “Discovery, structure-activity relationship study and biological evaluation of 2-thioureidothiophene-3-carboxylates as a novel class of C-X-C chemokine receptor 2 (CXCR2) antagonists” (Eur J Med Chem, 2020).
Blank lines part the entries; values can stand above or below the compound they belong to. Active and inactive are the calls of the source. The rule behind the calls is not given here.

Assays:
SK-OV-3 [1] = test: Inhibition of colony formation in human SK-OV-3 cells at 8.9 to 20 uM incubated for 7 to 10 days in presence of doxorubicin by crystal violet staining based assay; format: functional, cell-based; conditions: dose 8.9-20 µM, time 7-10 day
Outline: (§1)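 Colony formation: cells were seeded at 300/well, attached overnight, then treated with compounds for 7-10 days until colonies formed in DMSO wells. Colonies were stained with 0.05% crystal violet for 30 min and washed with water.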

[2] = biological target: T1, C-X-C chemokine receptor type 2 (Homo sapiens, UniProt P25025); test: (§2) Antagonist activity at CXCR2 (unknown origin) expressed in U2OS cells cotransfected with beta-arrestin/TEV protease fusion protein and beta-lactamase assessed as inhibition of CXCL8-induced beta arrestin2 recruitment preincubated for 30 mins followed by CXCL8 stimulation and measured after 5 hrs by FRET based fluorescence/Tango assay; format: cell-based
T1 sequence (P25025 whole entry): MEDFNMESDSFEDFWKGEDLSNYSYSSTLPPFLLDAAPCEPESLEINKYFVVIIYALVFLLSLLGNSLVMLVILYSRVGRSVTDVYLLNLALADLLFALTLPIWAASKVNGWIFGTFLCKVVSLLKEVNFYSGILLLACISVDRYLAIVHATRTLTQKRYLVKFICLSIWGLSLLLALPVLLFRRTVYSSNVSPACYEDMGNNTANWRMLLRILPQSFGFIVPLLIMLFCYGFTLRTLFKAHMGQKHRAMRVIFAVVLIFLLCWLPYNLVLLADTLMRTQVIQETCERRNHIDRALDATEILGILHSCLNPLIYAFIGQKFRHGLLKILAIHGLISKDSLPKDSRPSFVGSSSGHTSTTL

[3] = biological target: T2, C-X-C chemokine receptor type 2 (Homo sapiens) (UniProt P25025); test: Antagonist activity at CXCR2 (unknown origin) expressed in HEK293T cells cotransfected with GFP assessed as inhibition of CXCL8-induced cJUN phosphorylation at 10 to 30 uM post CXCL8 treatment by immunoblot assay; format: cell-based; conditions: dose 10-30 µM
T2 sequence (whole entry): T1 sequence (P25025 whole entry)
Outline: (§3)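 293T-CXCR2-GFP cells (5 x 10^5/well) were attached overnight, treated with compounds and lysed in RIPA buffer with protease/phosphatase inhibitors. Lysates were normalized by BCA and resolved on 10% SDS-PAGE. Blots were probed overnight at 4 °C with antibodies (1:500-1:1000) to p-ERK1/2, p-JNK, p-cJUN or p-p38, then with a fluorescent secondary antibody, and imaged by infrared imaging.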

[4] = biological target: T2, C-X-C chemokine receptor type 2 (Homo sapiens); test: as §2, with “recruitment at 10 uM” for “recruitment”, “assay relative to control” for “assay”; format: cell-based
Outline: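 Tango assay: CXCR2-bla or CXCR4-bla U2OS cells were seeded at 11000/well for 24 h in DMEM with 1% dialyzed FBS. Cells were pretreated with inhibitor for 30 min, then given CXCL8 (12 nM; CXCR2) or SDF-1α (60 nM; CXCR4) for 5 h at 37 °C. […] IC50 is the mean±SD of ≥3 independent experiments.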

[5] = biological target: T2, C-X-C chemokine receptor type 2 (Homo sapiens); test: Antagonist activity at CXCR2 (unknown origin) expressed in HEK293T cells cotransfected with GFP and p22F assessed as inhibition of […] at 30 uM incubated at 37 degC for 30 min and at room temperature for 30 min by fluorescence based assay; format: functional, cell-based; conditions: time 60.0 min
Outline: (§4)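 293T-CXCR2-GFP cells were seeded at 30000 cells/well and loaded next day with Fluo-4 NW dye plus probenecid ([…] final). Loading was 30 min at 37 °C, then 30 min at room temperature, protected from light. Compound and CXCL8 (300 nM, by injector) were added. Fluorescence was read immediately (ex 490/em 535 nm) and normalized to the pre-stimulation baseline.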

[6] = biological target: C-X-C chemokine receptor type 4 (Homo sapiens, UniProt P61073); test: Antagonist activity at CXCR4 (unknown origin) expressed in U2OS cells cotransfected with beta-arrestin/TEV protease fusion protein and beta-lactamase assessed as inhibition of SDF1-alpha-induced beta arrestin2 recruitment preincubated for 30 mins followed by SDF1-alpha stimulation and measured after 5 hrs by FRET based fluorescence/Tango assay
Chain of C-X-C chemokine receptor type 4 (P61073 whole entry, the tested form may be a part): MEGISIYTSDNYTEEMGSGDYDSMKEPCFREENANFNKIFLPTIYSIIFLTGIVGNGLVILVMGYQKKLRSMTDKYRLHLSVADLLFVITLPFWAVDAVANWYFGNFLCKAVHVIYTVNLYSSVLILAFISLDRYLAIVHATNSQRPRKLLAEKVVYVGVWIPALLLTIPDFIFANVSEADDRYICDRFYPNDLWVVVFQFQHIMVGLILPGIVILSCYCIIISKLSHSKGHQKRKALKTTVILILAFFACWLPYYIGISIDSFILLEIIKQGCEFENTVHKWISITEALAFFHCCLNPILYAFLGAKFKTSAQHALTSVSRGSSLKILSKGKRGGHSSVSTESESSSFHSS

[7] = biological target: T2, C-X-C chemokine receptor type 2 (Homo sapiens); test: Antagonist activity at CXCR2 (unknown origin) expressed in HEK293T cells cotransfected with GFP assessed as inhibition of CXCL8-induced ERK1/2 phosphorylation pretreated at 10 to 30 uM followed by treated with CXCL8 by immunoblot assay; format: cell-based; conditions: dose 10-30 µM; outline: as §3
U2OS = test: Antimigratory activity against human U2OS cells overexpressing CXCR2/bla assessed as reduction in CXCL8-mediated wound closure at 10 uM incubated for 20 mins followed by CXCL8 stimulation and measured after 24 hrs by Giemsa staining based scratch wound healing assay; format: functional, cell-based; conditions: time 24.3 hrs
Outline: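 CXCR2-bla U2OS cells were seeded at 35000/well in DMEM with 1% FBS overnight and scratched with a pipette tip. Compounds (10 μM) were added for 20 min, then CXCL8 (60 nM) for 24 h; unstimulated wells served as control. Cells were methanol-fixed, Giemsa-stained and imaged by transmitted light. Two independent experiments were run in duplicate.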

[8] = biological target: T2, C-X-C chemokine receptor type 2 (Homo sapiens); test: Antagonist activity at CXCR2 (unknown origin) expressed in HEK293T cells cotransfected with GFP assessed as inhibition of CXCL8-induced p38 phosphorylation at 10 to 30 uM post CXCL8 treatment by immunoblot assay; format: cell-based; conditions: dose 10-30 µM; outline: as §3
[9] = biological target: T2, C-X-C chemokine receptor type 2 (Homo sapiens); test: Antagonist activity at CXCR2 (unknown origin) expressed in HEK293T cells cotransfected with GFP assessed as inhibition of CXCL8-induced AKT phosphorylation at 10 to 30 uM post CXCL8 treatment by immunoblot assay; format: cell-based; conditions: dose 10-30 µM
[10] = biological target: T2, C-X-C chemokine receptor type 2 (Homo sapiens); test: Antagonist activity at CXCR2 (unknown origin) expressed in HEK293T cells cotransfected with GFP and p22F assessed as inhibition of CXCL8-reduced cAMP production at 10 uM incubated for 10 mins followed by CXCL8 stimulation and measured after 10 mins by luminescence based assay; format: functional, cell-based; conditions: time 20.0 min
Outline: (§5)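 293T-CXCR2-GFP-p22F cells express a cAMP-sensitive firefly luciferase. They were seeded at 30000 cells/well overnight in CO2-independent medium with 10% FBS, then incubated with 1% cAMP reagent for 2 h at 37 °C. Cells were pretreated with compound for 10 min, given CXCL8 (50 nM) for 10 min, then stimulated with forskolin (50 μM) until maximal signal (~80 min). Luminescence read-out.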

[11] = biological target: T2, C-X-C chemokine receptor type 2 (Homo sapiens); test: Antagonist activity at CXCR2 (unknown origin) expressed in HEK293T cells cotransfected with GFP assessed as inhibition of CXCL8-induced JNK phosphorylation at 10 to 30 uM post CXCL8 treatment by immunoblot assay; format: cell-based; conditions: dose 10-30 µM; outline: as §3
Translocator protein [12] = biological target: T3, Translocator protein (Homo sapiens, UniProt P30536); test: Inhibition of PBR (unknown origin) at 10 uM by radioligand binding assay relative to control
T3 sequence (P30536 whole entry): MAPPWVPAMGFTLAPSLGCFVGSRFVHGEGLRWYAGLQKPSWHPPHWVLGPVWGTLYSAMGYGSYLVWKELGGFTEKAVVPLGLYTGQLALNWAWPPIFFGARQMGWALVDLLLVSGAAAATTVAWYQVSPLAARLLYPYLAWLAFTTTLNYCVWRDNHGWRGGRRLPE
Outline: (§6)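 Primary radioligand binding screen across 50 GPCRs at a single concentration of 10 μM. Compounds with ≥50% inhibition went on to secondary binding.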

Translocator protein [13] = biological target: T3, Translocator protein; test: Inhibition of PBR (unknown origin) by radioligand binding assay
Outline: (§7)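 Secondary radioligand binding assay determining equilibrium binding affinity (Ki).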

[14] = biological target: T4, Alpha-2A adrenergic receptor (Homo sapiens, UniProt P08913); test: Inhibition of alpha 2a-adrenergic receptor (unknown origin) by radioligand binding assay; outline: as §7
T4 sequence (P08913 whole entry): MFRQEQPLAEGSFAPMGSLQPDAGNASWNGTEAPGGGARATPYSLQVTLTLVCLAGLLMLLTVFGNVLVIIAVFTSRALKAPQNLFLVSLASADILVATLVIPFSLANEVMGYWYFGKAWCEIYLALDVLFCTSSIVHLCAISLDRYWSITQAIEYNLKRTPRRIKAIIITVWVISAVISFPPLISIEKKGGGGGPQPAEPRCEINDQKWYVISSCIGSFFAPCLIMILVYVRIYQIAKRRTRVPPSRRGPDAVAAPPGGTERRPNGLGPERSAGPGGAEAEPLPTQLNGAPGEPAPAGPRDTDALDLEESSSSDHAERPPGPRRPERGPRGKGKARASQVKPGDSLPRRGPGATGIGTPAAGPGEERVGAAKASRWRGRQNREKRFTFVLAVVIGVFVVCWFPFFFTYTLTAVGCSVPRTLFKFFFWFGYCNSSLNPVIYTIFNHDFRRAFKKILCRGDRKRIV

[15] = biological target: T5, 5-hydroxytryptamine receptor 2B (Homo sapiens, UniProt P41595); test: Inhibition of 5-HT2B (unknown origin) by radioligand binding assay; outline: as §7
T5 sequence (P41595 whole entry): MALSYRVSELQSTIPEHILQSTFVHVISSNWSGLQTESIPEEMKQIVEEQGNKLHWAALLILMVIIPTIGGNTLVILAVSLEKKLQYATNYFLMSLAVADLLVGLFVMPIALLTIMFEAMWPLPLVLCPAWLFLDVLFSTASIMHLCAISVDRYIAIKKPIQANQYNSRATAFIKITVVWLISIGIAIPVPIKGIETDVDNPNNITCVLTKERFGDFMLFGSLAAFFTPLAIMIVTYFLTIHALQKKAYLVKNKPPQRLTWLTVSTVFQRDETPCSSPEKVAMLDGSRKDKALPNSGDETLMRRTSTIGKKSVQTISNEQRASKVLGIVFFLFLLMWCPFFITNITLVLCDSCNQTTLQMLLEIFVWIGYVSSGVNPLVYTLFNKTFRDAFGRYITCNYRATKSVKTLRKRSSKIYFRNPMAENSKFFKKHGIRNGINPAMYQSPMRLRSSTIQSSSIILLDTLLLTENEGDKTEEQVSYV

[16] = biological target: T5, 5-hydroxytryptamine receptor 2B; test: Inhibition of 5-HT2B (unknown origin) at 10 uM by radioligand binding assay relative to control; outline: as §6
[17] = biological target: T6, Alpha-2A adrenergic receptor (Homo sapiens) (UniProt P08913); test: Inhibition of alpha 2a-adrenergic receptor (unknown origin) at 10 uM by radioligand binding assay relative to control; outline: as §6
T6 sequence (whole entry): T4 sequence (P08913 whole entry)

[18] = biological target: T2, C-X-C chemokine receptor type 2 (Homo sapiens); test: Antagonist activity at CXCR2 (unknown origin) expressed in HEK293T cells cotransfected with GFP assessed as inhibition of CXCL8-induced JNK phosphorylation at 10 uM post CXCL8 treatment by immunoblot assay; format: cell-based; outline: as §3
[19] = biological target: T2, C-X-C chemokine receptor type 2 (Homo sapiens); test: Antagonist activity at CXCR2 (unknown origin) expressed in HEK293T cells cotransfected with GFP assessed as inhibition of CXCL8-induced ERK1/2 phosphorylation pretreated at 10 uM followed by treated with CXCL8 by immunoblot assay; format: cell-based; conditions: filed as antagonist; outline: as §3
[20] = biological target: T2, C-X-C chemokine receptor type 2 (Homo sapiens); test: Antagonist activity at CXCR2 (unknown origin) expressed in HEK293T cells cotransfected with GFP and p22F assessed as inhibition of […] at 15 uM incubated at 37 degC for 30 min and at room temperature for 30 min by fluorescence based assay; format: functional, cell-based; conditions: filed as antagonist, time 60.0 min; outline: as §4
[21] = biological target: T2, C-X-C chemokine receptor type 2 (Homo sapiens); test: Antagonist activity at CXCR2 (unknown origin) expressed in HEK293T cells cotransfected with GFP assessed as inhibition of CXCL8-induced p38 phosphorylation at 10 uM post CXCL8 treatment by immunoblot assay; format: cell-based; outline: as §3
[22] = biological target: T2, C-X-C chemokine receptor type 2 (Homo sapiens); test: Antagonist activity at CXCR2 (unknown origin) expressed in HEK293T cells cotransfected with GFP assessed as inhibition of CXCL8-induced cJUN phosphorylation at 10 uM post CXCL8 treatment by immunoblot assay; format: cell-based; outline: as §3
[23] = biological target: T2, C-X-C chemokine receptor type 2 (Homo sapiens); test: Antagonist activity at CXCR2 (unknown origin) expressed in HEK293T cells cotransfected with GFP assessed as inhibition of CXCL8-induced AKT phosphorylation at 10 uM post CXCL8 treatment by immunoblot assay; format: cell-based
[24] = biological target: T2, C-X-C chemokine receptor type 2 (Homo sapiens); test: Antagonist activity at CXCR2 (unknown origin) expressed in HEK293T cells cotransfected with GFP and p22F assessed as inhibition of CXCL8-reduced cAMP production at 5 uM incubated for 10 mins followed by CXCL8 stimulation and measured after 10 mins by luminescence based assay; format: functional, cell-based; conditions: filed as antagonist, time 20.0 min; outline: as §5
SK-OV-3 [25] = test: Inhibition of colony formation in human SK-OV-3 cells at 38 nM incubated for 7 to 10 days by crystal violet staining based assay; format: functional, cell-based; conditions: time 7-10 day; outline: as §1
[26] = biological target: T1, C-X-C chemokine receptor type 2; test: Inhibition of CXCR2 (unknown origin) expressed in HEK293T cells cotransfected with GFP-p22F assessed as reduction in IL-8-induced cAMP incubated for 10 mins followed by IL-8 stimulation and measured after 10 mins by luminescence based assay; format: functional, cell-based; outline: as §5

IC50 [2]: 1.1 µM | Activity [3]: inactive | inhibition [4]: 87% | Activity [5]: inactive | IC50 [6]: > 30 µM | Activity ([7]; filed as antagonist): Active | Activity [8]: inactive | Activity [9]: inactive | Activity [10]: inactive | Activity [11]: inactive
SMILES: CC(C)(C)OC(=O)c1c(NC(=S)Nc2ccc(F)cc2)sc2c1CCOC2
inhibition (SK-OV-3 [1]): Active | inhibition (U2OS): Active

inhibition (Translocator protein [12]): 63.1% | Ki (Translocator protein [13]): 4 µM | Ki [14]: > 10 µM | Ki [15]: > 10 µM | IC50 [2]: 1.7 µM | inhibition [16]: 58% | inhibition [17]: 55.2% | IC50 [6]: > 15 µM
SMILES: CC1COCc2sc(NC(=S)Nc3ccccc3)c(C(=O)OC(C)(C)C)c21 (centres undefined)
inhibition (SK-OV-3 [1]): Active

Activity [18]: inactive | Activity [19]: Active | Activity [20]: Active | Activity [21]: inactive | Activity [22]: inactive | Activity [23]: inactive | Activity [24]: Active
SMILES: N#Cc1ccc(NC(=O)Nc2ccccc2Br)c2nn[nH]c12
inhibition (U2OS): Active

SMILES: COc1cccc2c1C(=O)c1c(O)c3c(c(O)c1C2=O)C[C@@](O)(C(=O)CO)C[C@@H]3O[C@H]1C[C@H](N)[C@H](O)[C@H](C)O1
inhibition (SK-OV-3 [25]): inactive

Activity [5]: inactive | Activity [7]: inactive | IC50 [26]: 7.79 µM | Activity ([10]; filed as antagonist): Active
SMILES: CSc1nnc2n(-c3ccccc3)c(=O)c3c4c(sc3n12)CCC[C@H]4C
